Published values of several laboratories.
Compare with care: the assays were run in different laboratories. pIC50: −log10 of the molar value.
Read-out: cell growth or viability

Compound	cell line	technique	concentration	time	endpoint	result
N#CSCCCCOc1ccc2c(-c3ccccc3)cc(=O)oc2c1	SW1573	SRB			GI50	25 µM
CCCCCCCCCCCCCCCCCCOc1ccccc1CC(=O)OCC[N+]1(C)CCCC1	NCI-H23	SRB	10 µM		inhibition	91.5%
C(=N\Nc1cc(N/N=C/c2ccc3ccccc3n2)nc(-c2ccccc2)n1)/c1ccc2ccccc2n1	Bel-7402	MTT		48 h	pIC50	4.99
CCCCCCCCCCCCCCCCCCOc1ccc(CC(=O)OCCC[N+](C)(C)C)cc1	NCI-H23	SRB	10 µM		inhibition	18.9%
CC(=O)O[C@H]1C(=O)[C@@]2(C)[C@H]([C@H](OC(=O)c3ccccc3)[C@]3(O)C[C@H](OC(=O)[C@H](O)[C@@H](NC(=O)c4ccccc4)c4ccccc4)C(C)=C1C3(C)C)[C@]1(OC(C)=O)CO[C@@H]1C[C@@H]2O	CHP-212	SRB	13.72 nM		viability	78.4%
C[C@@H]1COCCN1c1cc(C2([S@](C)(=N)=O)CC2)nc(-c2cc[nH]c3nccc2-3)n1	CT26	ATP luminescence		48 h	pIC50	5.06
CCCCCCCCCCCCCCCCCCOc1ccc(CC(=O)OCC[N+](C)(C)C)cc1	NCI-H23	SRB	10 µM		inhibition	6.67%
O=C(Nc1ccccc1/N=c1\cc(-c2ccc3c(c2)OCO3)oc2ccccc12)N1CCNCC1	MOLM-13	CCK-8	1 µM		inhibition	1.47%
O=C(C[C@@H](C(F)F)n1ccc(F)n1)N1CCC(O)(Cn2cnc3c(cnn3-c3ccc(F)cc3)c2=O)CC1	CHP-212	SRB	82.3 nM		viability	47.2%
COC(=O)[C@H]1[C@@H](O)[C@@]2(O)c3c(OC)cc(O[C@@H]4O[C@@H]([C@H](O)CO)CO[C@H]4OC)cc3O[C@@]2(c2ccc(OC)cc2)[C@@H]1c1ccccc1	C6661	MTS		48 h	pIC50	8.15
CC(C)(C)[C@H](N)C(=O)Nc1ccccc1/N=c1\cc(-c2ccc3c(c2)OCO3)oc2ccccc12	MOLM-13	CCK-8	1 µM		inhibition	4.05%
CCCCCCCCCCCCCCCCCCOc1ccccc1CC(=O)OCC[N+]1(C)CCCCC1	NCI-H23	SRB	10 µM		inhibition	70.2%
COc1ncnc(C2CC2)c1-c1ncc2cnn(Cc3ccc(-c4nc(C(F)(F)F)cn4C(C)C)cc3)c2n1	CHP-212	SRB	12.5 µM		viability	85.3%
Nc1ccccc1/N=c1\cc(-c2ccc3c(c2)OCO3)oc2ccccc12	MOLM-13	CCK-8	1 µM		inhibition	5.39%
CCNNC(=O)c1ccc(CN(CC(=O)NCc2ccccc2)C(=O)c2ccc(N(C)C)cc2)cc1	A2780cisR	MTT		72 h	pIC50	5.34
COc1ccc2/c(=N/c3ccccc3NC(=O)[C@@H](N)CO)cc(-c3ccc4c(c3)OCCO4)oc2c1	MOLM-13	CCK-8	1 µM		inhibition	3.26%
CCCCCCCCCCCCCCCCCCOCC(COP(=O)([O-])OCC[N+](C)(C)C)OC (stereo not drawn)	NCI-H23	SRB	10 µM		inhibition	10.9%
COCCC(=O)Nc1ccccc1/N=c1\cc(-c2ccc3c(c2)OCO3)oc2ccccc12	MOLM-13	CCK-8	1 µM		inhibition	6.03%
C(=N\Nc1cc(N/N=C/c2cccc3cccnc23)nc(-c2ccccc2)n1)/c1cccc2cccnc12	Bel-7402	MTT		48 h	pIC50	4.95
N#CSCc1cc(=O)oc2cc(O)ccc12	SW1573	SRB			GI50	5.5 µM
NCCC(=O)Nc1ccccc1/N=c1\cc(-c2ccc3nc(N)oc3c2)oc2ccccc12	MOLM-13	CCK-8	1 µM		inhibition	60.4%
